Measured values published in ChEMBL document CHEMBL1149189, “In vitro antimalarial activity of a series of cationic 2,2'-bipyridyl- and 1,10-phenanthrolineplatinum(II) benzoylthiourea complexes” (J Med Chem, 2004).
Where a name gives a salt, the structure may show the parent alone.

Tested on: CHO
Assay: In vitro cytotoxicity against CHO cells was determined using MTT colorimetric assay
Type: functional, cell-based
Settings: Cricetulus griseus
Outline: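 Chinese hamster ovary cells; MTT colorimetric read-out. Compounds dissolved as 2 mg/mL stocks in water, then diluted in medium as six serial 10-fold dilutions, final 100 µg/mL to 1 ng/mL. Emetine dihydrochloride as positive control. IC50 from nonlinear dose–response curve fitting; mean ± standard deviation of two independent experiments, each in triplicate.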

**Q.** For `CC[C@H]1CN2CCc3cc(OC)c(OC)cc3[C@@H]2C[C@@H]1C[C@H]1NCCc2cc(OC)c(OC)cc21` [EMETINE HYDROCHLORIDE], which IC50 is on record?
**A.** 0.139 µM

Tested on: Ferriprotoporphyrin IX
Settings: not given

**Q.** `Clc1cc2cccnc2c2ncccc12` was tested. Which Log K did it give?
**A.** 3.01

**Q.** How did the Log K turn out when `Cc1cc2cccnc2c2ncccc12` was run?
**A.** 2.93

**Q.** `Cc1ccnc2c1ccc1cccnc12` was tested. Which Log K did it give?
**A.** 3.22

**Q.** For `O=[N+]([O-])c1cc2cccnc2c2ncccc12`, which Log K is on record?
**A.** 2.88

**Q.** With `CCN(CC)CCN(CCN(CC)CC)C(=S)NC(=O)c1ccccc1` as the compound, how does the Log K read?
**A.** 1.93

**Q.** How did the Log K turn out when `Cc1cnc2c(ccc3c(C)c(C)cnc32)c1C` was run?
**A.** 3.32

Tested on: Ferriprotoporphyrin IX
Settings: not given
Remark: another data set of the same source

**Q.** Which “Log K” value does the source give for `O=C(NC(=S)N(CCO)CCO)c1ccccc1` here?
**A.** No association

**Q.** With `Cc1ccnc(-c2cc(C)ccn2)c1` as the compound, how does the “Log K” value read?
**A.** No association

**Q.** For `c1ccc(-c2ccccn2)nc1`, which “Log K” value is on record?
**A.** No association
